Data from PubChem BioAssay.
The source made the active and inactive calls.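 Rule for the calls, unless noted: active = Her2 level under about 52% in both replicate screens, with viability over 70% of control (limit read from the data); inconclusive = Her2 under the limit in one screen only, or viability under 70%; inactive = Her2 level above the set limit.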

Experiments:
[1] = Her2 expression decrease, cell viability multiplex – SKBR3 breast tumor cells, AlphaScreen, ATP viability, primary screen (AID 461); details: SKBR3 Her2 protein level, 18-24 h, measured here: SKBR3 viability, ATP luminescence, at 10 µM;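 for Her2 level: lower value means less Her2 protein in the cells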;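 for viability: percent of carrier control wells set as 100% viability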
[2] = biological target: Receptor tyrosine-protein kinase erbB-2 (Homo sapiens) (UniProt P04626); assay: as above; details: 18-24 h, at 10 µM, stronger effect = lower value
Chain of Receptor tyrosine-protein kinase erbB-2 (Homo sapiens) (P04626 whole entry, looked up): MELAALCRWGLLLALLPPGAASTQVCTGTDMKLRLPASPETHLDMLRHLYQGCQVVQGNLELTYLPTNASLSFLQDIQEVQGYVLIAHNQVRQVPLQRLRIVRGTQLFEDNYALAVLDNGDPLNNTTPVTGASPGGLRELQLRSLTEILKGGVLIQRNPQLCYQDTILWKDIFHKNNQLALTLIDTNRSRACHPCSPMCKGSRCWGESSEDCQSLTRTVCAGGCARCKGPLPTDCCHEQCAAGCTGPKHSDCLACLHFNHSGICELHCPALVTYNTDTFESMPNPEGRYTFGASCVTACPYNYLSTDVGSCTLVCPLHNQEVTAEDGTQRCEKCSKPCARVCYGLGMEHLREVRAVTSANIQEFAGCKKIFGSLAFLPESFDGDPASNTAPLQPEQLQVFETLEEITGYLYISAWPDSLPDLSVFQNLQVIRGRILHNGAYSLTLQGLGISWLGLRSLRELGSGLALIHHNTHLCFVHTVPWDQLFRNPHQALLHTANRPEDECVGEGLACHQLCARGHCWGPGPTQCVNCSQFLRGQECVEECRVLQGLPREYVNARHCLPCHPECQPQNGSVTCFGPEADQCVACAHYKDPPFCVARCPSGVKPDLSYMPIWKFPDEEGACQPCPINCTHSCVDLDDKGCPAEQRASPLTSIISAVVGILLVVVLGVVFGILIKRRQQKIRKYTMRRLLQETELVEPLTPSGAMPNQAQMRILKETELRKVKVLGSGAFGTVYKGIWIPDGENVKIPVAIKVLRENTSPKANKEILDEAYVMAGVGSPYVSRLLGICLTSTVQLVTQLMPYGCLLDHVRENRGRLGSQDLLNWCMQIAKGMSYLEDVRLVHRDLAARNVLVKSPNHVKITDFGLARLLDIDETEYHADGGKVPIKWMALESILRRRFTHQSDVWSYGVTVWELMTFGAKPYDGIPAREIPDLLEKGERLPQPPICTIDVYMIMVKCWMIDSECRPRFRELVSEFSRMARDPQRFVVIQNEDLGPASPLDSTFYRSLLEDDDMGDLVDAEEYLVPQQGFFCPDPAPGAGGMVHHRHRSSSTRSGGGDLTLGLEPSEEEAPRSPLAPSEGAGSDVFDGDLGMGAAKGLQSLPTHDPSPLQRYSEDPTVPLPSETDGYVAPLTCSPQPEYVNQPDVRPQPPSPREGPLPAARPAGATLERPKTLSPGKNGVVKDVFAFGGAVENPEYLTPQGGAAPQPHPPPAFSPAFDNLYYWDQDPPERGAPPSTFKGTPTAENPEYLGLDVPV

[3] = reduced viability of SK-BR-3 breast cancer cells – cell-based, 24 h, human, pilot screen (AID 572;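 active = viability at or below 10% of carrier control in both of two separate runs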;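 note: compound exposure lasted between 18 and 24 h rather than exactly 24 h; 100% = carrier-treated control wells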); details: SK-BR-3 viability, CellTiter-Glo luminescence, at 10 µM, stronger effect = lower value
[4] = HUVEC growth inhibition – cell-based, human, primary screen (AID 575;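 active = viability at or below 30% in both replicate assays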;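 note: 100% = median of untreated cell wells with 0.1% DMSO on each plate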); details: HUVEC proliferation, CellTiter-Glo luminescence, 72 h; at 10 µM; stronger effect = lower value
Outline: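 Test system – primary HUVEC, no more than 12 passages · Dosing – one dose, 10 µM final, 0.1% DMSO · Times – 72 h treatment at 37 °C · Measured by – ATP-based CellTiter-Glo luminescent read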

[5] = H69AR cell proliferation blockers – human, duplicate replicates, primary screen (AID 580;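 active = viability at or under a set limit in both replicates, limit being median viability minus 3 SD, cut at about 48% in these data, passing the limit was not always enough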;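 note: 100% = mean luminescence of untreated wells and 0% = no signal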); details: H69AR lung tumor cells viability, ATP luminescence, 72 h; at 10 µM; stronger effect = lower value
[6] = MRP1 drug-resistance reversers in H69AR cells – cell-based, doxorubicin co-treatment, pilot screen (AID 601;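 active = viability loss from added drug above about 55%, and viability with drug at most 40%, in both replicates, limit read from the data, passing the limit was not always enough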); details: CellTiter-Glo, 72 h, at 10 µM; for differential viability (reversal): stronger effect = higher value
[7] = yeast transport mutant growth inhibition pilot in 384-well plates, post-Golgi transport modulator project (AID 636; in the data active = inhibition above about 31%); details: absorbance 615 nm, about 18 h, stronger effect = higher value
[8] = growth suppression of yeast trafficking mutant, preliminary HTS, modulators of trafficking downstream of Golgi apparatus project, 1536-format plate, OD 615 nm (AID 637; in the data active = inhibition above about 30%); details: yeast transport mutant growth, absorbance 615 nm, 18 h; stronger effect = higher value
[9] = H69AR cells + 2 uM doxorubicin, measured here: viability with 2 uM doxorubicin, stronger effect = lower value
[10] = H69AR cells, compound alone cytotoxicity

Row | Structure (SMILES) | viability [1] | Her2 level [2] | viability [3] | viability [4] | viability [5] | differential viability (reversal) ([6]; H69AR cells + 2 uM doxorubicin) | viability [6, 9] | viability [6, 10] | inhibition [7] | inhibition [8]
1 | CC(C)OC(=O)CN1C(=O)C(C)(C)Oc2ccc(C(=O)NC3CC3)cc21 | 96% | 92.5% (inactive) | 96% (inactive) | 93.1% (inactive) | 91.6% (inactive) | -2.77% (inactive) | 94.3% | 91.6% | -3.2% (inactive) | 1.94% (inactive)
2 | COc1ccc2c(c1)[nH]c1c(=O)n(CC3CCCO3)cnc12 (stereo not given) | 86% | 94% (inactive) | 86% (inactive) | 97.2% (inactive) | 90.5% (inactive) | -4.4% (inactive) | 94.9% | 90.5% | -3.42% (inactive) | -6.39% (inactive)
3 | O=S(=O)(c1ccc2ccccc2c1)N(CC(O)CN1CCOCC1)c1ccccc1 (stereo not given) | 87% | 75.5% (inactive) | 87% (inactive) | 83.9% (inactive) | 100% (inactive) | 19% (inactive) | 81% | 100% | -5.87% (inactive) | -1.13% (inactive)
4 | CCOC(=O)N1CCC(NC(=O)CCN2C(=O)COc3ccccc32)CC1 | 100% | 106% (inactive) | 100% (inactive) | 100% (inactive) | 84.1% (inactive) | 6.63% (inactive) | 77.5% | 84.1% | 0% (inactive) | -6.17% (inactive)
5 | COc1ccc(OC)c(S(=O)(=O)N2CCC(C(=O)NCC3CCCO3)CC2)c1 (stereo not given) | 101% | 84.5% (inactive) | 101% (inactive) | 106% (inactive) | 98.9% (inactive) | 8.66% (inactive) | 90.2% | 98.9% | -6.27% (inactive) | -3.49% (inactive)
6 | O=C(Cn1cnc2ccccc2c1=O)NCCC(=O)N1CCN(c2ccccc2)CC1 | 90.5% | 83.5% (inactive) | 90.5% (inactive) | 99.6% (inactive) | 92% (inactive) | 8.53% (inactive) | 83.5% | 92% | -3.25% (inactive) | -0.98% (inactive)
7 | O=C(O)COc1ccc2occ(C(=O)c3ccccc3)c2c1 | 102% | 95.5% (inactive) | 102% (inactive) | 100% (inactive) | 93.9% (inactive) | 1.01% (inactive) | 92.9% | 93.9% | -3.55% (inactive) | 7.21% (inactive)
8 | Cc1ccc(C(C)C)c(OCCn2c(=O)oc3ccccc32)c1 | 89% | 133% (inactive) | 89% (inactive) | 87.9% (inactive) | 95.8% (inactive) | 13.5% (inactive) | 82.3% | 95.8% | 0.79% (inactive) | -3.83% (inactive)
9 | O=C(CSc1nc(-c2ccccc2)cs1)NC(=O)NCc1ccco1 | 86.5% | 77.5% (inactive) | 86.5% (inactive) | 58.4% (inactive) | 76.7% (inactive) | -0.93% (inactive) | 77.6% | 76.7% | -5.6% (inactive) | 2.06% (inactive)
10 | COc1ccc2c(c1)C(C)=CC(C)(C)N2C(=O)C(C)N1C(=O)c2ccccc2C1=O (stereo not given) | 109% | 104% (inactive) | 109% (inactive) | 81.6% (inactive) | 85.7% (inactive) | -1.3% (inactive) | 87% | 85.7% | -5.71% (inactive) | -3.33% (inactive)
11 | O=C(O)CC1CCCC(c2ccccc2)C1=O (stereo not given) | 97% | 110% (inactive) | 97% (inactive) | 108% (inactive) | 99.6% (inactive) | 6.58% (inactive) | 93% | 99.6% | -6.4% (inactive) | -9.35% (inactive)
12 | CCOC(=O)c1sc(NC(=O)CSc2nnc3c4ccccc4n(CC)c3n2)nc1C | 83.5% | 104% (inactive) | 83.5% (inactive) | 104% (inactive) | 96.2% (inactive) | -0.44% (inactive) | 96.7% | 96.2% | 1.67% (inactive) | -3.33% (inactive)
13 | Cc1cc2ncn(C(=O)c3c(-c4ccccc4)noc3C)c2cc1C | 102% | 110% (inactive) | 102% (inactive) | 76.8% (inactive) | 81.8% (inactive) | 4.1% (inactive) | 77.7% | 81.8% | 0.13% (inactive) | -6.23% (inactive)
14 | CCOC(=O)C1CCCN(C(=O)c2cc3c(C)nc4ccccc4c3o2)C1 (stereo not given) | 86% | 99% (inactive) | 86% (inactive) | 71.7% (inactive) | 74.7% (inactive) | 38.5% (inactive) | 36.2% | 74.7% | -1.87% (inactive) | 16.7% (inactive)
15 | COc1cccc(-n2ccnc2SCC(=O)N2CCc3ccccc32)c1 | 94.5% | 102% (inactive) | 94.5% (inactive) | 109% (inactive) | 102% (inactive) | -5.1% (inactive) | 107% | 102% | 0.93% (inactive) | -3.06% (inactive)
